pEC50: −log10 of the molar value.
What was measured:
Melanocortin receptor 3 [1] = biological target: T1, Melanocortin receptor 3 (Homo sapiens, UniProt P41968); test: Agonist activity at EYFP-fused human MC3R expressed in HEK293 cells after 16 to 20 hrs by CRE-driven reporter assay; assay type: functional, cell-based
How it was run: (§1)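 HEK293 monoclonal lines carrying a single receptor/9×CRE-d2EYFP construct, selected with puromycin and FACS-sorted, kept in low-fluorescence DMEM. EYFP imaged with bright-field images, normalized to cell coverage, corrected for unstimulated cells and scaled to α-MSH maximum. Four-parameter fit constrained to minimum 0, at least three independent experiments.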

Melanocortin receptor 5 [2] = biological target: T2, Melanocortin receptor 5 (Homo sapiens, UniProt P33032); test: Agonist activity at EYFP-fused human MC5R expressed in HEK293 cells after 16 to 20 hrs by CRE-driven reporter assay; assay type: functional, cell-based; how it was run: as §1
T2 sequence (P33032 whole entry, the tested form may be a part): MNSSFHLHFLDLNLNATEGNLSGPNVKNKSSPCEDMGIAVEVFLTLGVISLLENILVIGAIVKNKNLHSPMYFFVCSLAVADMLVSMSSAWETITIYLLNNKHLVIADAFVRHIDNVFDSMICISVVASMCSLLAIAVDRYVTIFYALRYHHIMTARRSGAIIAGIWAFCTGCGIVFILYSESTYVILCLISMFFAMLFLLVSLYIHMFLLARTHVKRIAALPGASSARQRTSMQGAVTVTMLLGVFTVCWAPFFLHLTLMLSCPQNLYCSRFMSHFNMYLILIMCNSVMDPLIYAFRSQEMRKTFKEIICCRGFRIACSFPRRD

Melanocortin receptor 4 [3] = biological target: T3, Melanocortin receptor 4 (Homo sapiens, UniProt P32245); test: Agonist activity at EYFP-fused human MC4R expressed in HEK293 cells assessed as increase in cAMP accumulation after 30 mins by luminescent enzymatic complementation based assay; assay type: functional, cell-based
T3 sequence (P32245 whole entry, the tested form may be a part): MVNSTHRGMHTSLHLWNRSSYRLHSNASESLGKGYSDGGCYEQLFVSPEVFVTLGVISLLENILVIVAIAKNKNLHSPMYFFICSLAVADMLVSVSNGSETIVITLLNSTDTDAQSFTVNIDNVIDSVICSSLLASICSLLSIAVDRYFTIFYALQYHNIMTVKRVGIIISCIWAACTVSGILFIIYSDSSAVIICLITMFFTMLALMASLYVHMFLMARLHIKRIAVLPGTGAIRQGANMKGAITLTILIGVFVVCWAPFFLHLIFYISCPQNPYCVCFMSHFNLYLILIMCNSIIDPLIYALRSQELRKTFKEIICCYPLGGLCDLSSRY

Melanocortin receptor 5 [4] = biological target: T2, Melanocortin receptor 5; test: Agonist activity at EYFP-fused human MC5R expressed in HEK293 cells after 16 to 20 hrs by CRE-driven reporter assay relative to alpha-MSH; assay type: functional, cell-based; how it was run: as §1
Melanocortin receptor 4 [5] = biological target: T3, Melanocortin receptor 4; test: Agonist activity at EYFP-fused human MC4R expressed in HEK293 cells after 16 to 20 hrs by CRE-driven reporter assay; assay type: functional, cell-based
Melanocortin receptor 3 [6] = biological target: T1, Melanocortin receptor 3; test: Agonist activity at EYFP-fused human MC3R expressed in HEK293 cells after 16 to 20 hrs by CRE-driven reporter assay relative to alpha-MSH; assay type: functional, cell-based; how it was run: as §1
Melanocortin receptor 4 [7] = biological target: T3, Melanocortin receptor 4; test: Agonist activity at EYFP-fused human MC4R expressed in HEK293 cells assessed as increase in cAMP accumulation at 3000 nM after 30 mins by luminescent enzymatic complementation based assay relative to alpha-MSH; assay type: functional, cell-based
How it was run: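 MC4R-expressing HEK293 cells seeded at 50,000/well and switched after 24 h to HBSS with 500 μM IBMX. Ligand was added as 11-point series in triplicate for 30 min. Cells were lysed and incubated with enzyme fragments and substrate at room temperature in the dark for at least 4 h. Luminescence from enzyme complementation was background-corrected and normalized to the α-MSH maximum, with at least three independent experiments.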

Melanocortin receptor 3 [8] = biological target: T1, Melanocortin receptor 3; test: Agonist activity at EYFP-fused human MC3R expressed in HEK293 cells at 3000 nM after 16 to 20 hrs by CRE-driven reporter assay relative to alpha-MSH; assay type: functional, cell-based
How it was run: as §1, with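 “DMEM. Seeded at 50,000 cells/well and treated after 24 h for 16–20 h with 11-point 3-fold dilutions (3.3 μM to […]) in triplicate, vehicle 0.5% v/v DMSO.” for “DMEM.”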

Melanocortin receptor 4 [9] = biological target: T3, Melanocortin receptor 4; test: Agonist activity at EYFP-fused human MC4R expressed in HEK293 cells at 3000 nM after 16 to 20 hrs by CRE-driven reporter assay relative to alpha-MSH; assay type: functional, cell-based
How it was run: as §1, with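 “DMEM. Seeded at 50,000 cells/well and treated after 24 h for 16–20 h with 11-point 3-fold dilutions (3.3 μM to […]) in triplicate, vehicle 0.5% v/v DMSO.” for “DMEM.”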

Melanocortin receptor 5 [10] = biological target: T2, Melanocortin receptor 5; test: Agonist activity at EYFP-fused human MC5R expressed in HEK293 cells at 3000 nM after 16 to 20 hrs by CRE-driven reporter assay relative to alpha-MSH; assay type: functional, cell-based
How it was run: as §1, with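 “DMEM. Seeded at 50,000 cells/well and treated after 24 h for 16–20 h with 11-point 3-fold dilutions (3.3 μM to […]) in triplicate, vehicle 0.5% v/v DMSO.” for “DMEM.”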

Homo sapiens = species on record: Homo sapiens; test: Selectivity ratio of EC50 for EYFP-fused human MC3R expressed in HEK293 cells to EC50 for EYFP-fused human MC4R expressed in HEK293 cells; assay type: cell-based

T1 sequence (P41968 whole entry, the tested form may be a part): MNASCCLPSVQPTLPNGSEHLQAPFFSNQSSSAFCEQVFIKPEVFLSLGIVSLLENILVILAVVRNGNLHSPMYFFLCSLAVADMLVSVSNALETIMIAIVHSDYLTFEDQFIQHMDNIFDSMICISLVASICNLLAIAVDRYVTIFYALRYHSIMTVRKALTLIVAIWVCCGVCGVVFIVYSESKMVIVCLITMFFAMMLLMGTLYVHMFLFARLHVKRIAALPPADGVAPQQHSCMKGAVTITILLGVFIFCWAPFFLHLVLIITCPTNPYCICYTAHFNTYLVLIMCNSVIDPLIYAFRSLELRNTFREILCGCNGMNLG

| SMILES | pEC50 (Melanocortin receptor 3 [1]) | pEC50 (Melanocortin receptor 5 [2]) | pEC50 (Melanocortin receptor 4 [3]) | Emax (Melanocortin receptor 5 [4]) | pEC50 (Melanocortin receptor 4 [5]) | Emax (Melanocortin receptor 3 [6]) | Emax (Melanocortin receptor 4 [7]) | Emax (Melanocortin receptor 3 [8]) | Emax (Melanocortin receptor 4 [9]) | Emax (Melanocortin receptor 5 [10]) | Ratio EC50 (Homo sapiens) |
| --- | --- | --- | --- | --- | --- | --- | --- | --- | --- | --- | --- |
| CSCC[C@H](NC(=O)[C@@H]1Cc2cn(nn2)C[C@H](NC(=O)[C@H](C)N)C(=O)N[C@@H](Cc2cnc[nH]2)C(=O)N[C@H](Cc2ccccc2)C(=O)N[C@@H](CCCNC(=N)N)C(=O)N[C@@H](Cc2c[nH]c3ccccc23)C(=O)N1)C(=O)O | 7.71 | 6.86 | 8.70 | 123% | 8.85 | 111% | – | – | – | – | – |
| CC[C@@H](C)[C@H]1NC(=O)[C@H](Cc2cnc[nH]2)NC(=O)[C@@H](NC(=O)[C@@H](N)CCCCN)Cn2cc(nn2)C[C@@H](C(=O)N[C@@H](CCSC)C(=O)O)NC(=O)[C@H](Cc2c[nH]c3ccccc23)NC(=O)[C@H](CCCNC(=N)N)NC1=O | < 5.52 | < 5.52 | < 5.52 | – | < 5.52 | – | 13% | 0% | 42% | 0% | – |
| CSCC[C@H](NC(=O)[C@@H]1Cc2cn(nn2)C[C@H](NC(=O)[C@@H](N)CCCCN)C(=O)N[C@@H](Cc2cnc[nH]2)C(=O)N[C@H](C)C(=O)N[C@@H](CCCNC(=N)N)C(=O)N[C@@H](Cc2c[nH]c3ccccc23)C(=O)N1)C(=O)O | < 5.52 | < 5.52 | 6.03 | – | 6.95 | – | – | 33% | – | 8% | – |
| CC(=O)N[C@@H](CCCNC(=N)N)C(=O)N[C@H]1CSSC[C@@H](C(N)=O)NC(=O)[C@H](Cc2c[nH]c3ccccc23)NC(=O)[C@H](CCCNC(=N)N)NC(=O)[C@@H](Cc2ccccc2)NC(=O)[C@H](Cc2c[nH]cn2)NC(=O)[C@@H](C)NC1=O | – | 6.96 | – | – | – | – | – | – | – | – | – |
| CSCC[C@H](NC(=O)[C@@H]1Cc2cn(nn2)C[C@H](NC(=O)[C@@H](N)CCCCN)C(=O)N[C@@H](C)C(=O)N[C@H](Cc2ccccc2)C(=O)N[C@@H](CCCNC(=N)N)C(=O)N[C@@H](Cc2c[nH]c3ccccc23)C(=O)N1)C(=O)O | 6.20 | 6.43 | 7.54 | 130% | 8.55 | 104% | – | – | – | – | – |
| CSCC[C@H](NC(=O)[C@@H]1Cc2cn(nn2)C[C@H](NC(=O)[C@@H](N)CCCCN)C(=O)N[C@@H](Cc2cnc[nH]2)C(=O)N[C@H](Cc2ccccc2)C(=O)N[C@@H](CCCCN)C(=O)N[C@@H](Cc2c[nH]c3ccccc23)C(=O)N1)C(=O)O | < 5.52 | < 5.52 | 6.91 | – | 7.90 | – | – | 40% | – | 13% | – |
| CSCC[C@H](NC(=O)[C@@H]1Cc2cn(nn2)C[C@H](NC(=O)[C@@H](N)CCCCN)C(=O)N[C@@H](Cc2cnc[nH]2)C(=O)N[C@@H](Cc2ccccc2)C(=O)N[C@@H](CCCNC(=N)N)C(=O)N[C@@H](Cc2c[nH]c3ccccc23)C(=O)N1)C(=O)O | < 5.52 | < 5.52 | 6.10 | – | 6.17 | – | – | 32% | – | 1% | – |
| CSCC[C@H](NC(=O)[C@@H]1Cc2cn(nn2)C[C@H](NC(=O)[C@@H](N)CCCCN)C(=O)N[C@@H](Cc2cnc[nH]2)C(=O)N[C@H](Cc2ccccc2)C(=O)N[C@@H](C)C(=O)N[C@@H](Cc2c[nH]c3ccccc23)C(=O)N1)C(=O)O | < 5.52 | < 5.52 | 6.16 | – | 6.59 | – | – | 10% | – | 5% | – |
| CSCC[C@H](NC(=O)[C@@H]1Cc2cn(nn2)CCC[C@H](N)C(=O)N[C@@H](Cc2cnc[nH]2)C(=O)N[C@H](Cc2ccccc2)C(=O)N[C@@H](CCCNC(=N)N)C(=O)N[C@@H](Cc2c[nH]c3ccccc23)C(=O)N1)C(=O)O | < 5.52 | < 5.52 | 6.14 | – | 6.73 | – | – | 16% | – | 3% | – |
| CSCC[C@H](NC(=O)[C@@H]1Cc2cn(nn2)C[C@H](NC(=O)[C@@H](N)CCCNC(=N)N)C(=O)N[C@@H](Cc2cnc[nH]2)C(=O)N[C@H](Cc2ccccc2)C(=O)N[C@@H](CCCNC(=N)N)C(=O)N[C@@H](Cc2c[nH]c3ccccc23)C(=O)N1)C(=O)O | 6.54 | 6.12 | 7.36 | 85% | 7.94 | 102% | – | – | – | – | – |
| C[C@H](NC(=O)[C@@H]1Cc2cn(nn2)C[C@H](NC(=O)[C@@H](N)CCCCN)C(=O)N[C@@H](Cc2cnc[nH]2)C(=O)N[C@H](Cc2ccccc2)C(=O)N[C@@H](CCCNC(=N)N)C(=O)N[C@@H](Cc2c[nH]c3ccccc23)C(=O)N1)C(=O)O | 6.79 | 6.20 | 7.75 | 126% | 8.64 | 107% | – | – | – | – | – |
| CSCC[C@H](NC(=O)[C@@H]1Cc2cn(nn2)C[C@H](NC(=O)[C@@H](N)CCCCN)C(=O)N[C@@H](Cc2cnc[nH]2)C(=O)N[C@H](Cc2ccccc2)C(=O)N[C@@H](CCCNC(=N)N)C(=O)N[C@@H](Cc2c[nH]c3ccccc23)C(=O)N1)C(=O)O | 6.91 | 6.52 | 8.04 | 120% | 8.74 | 105% | – | – | – | – | 70 |
| CSCC[C@H](NC(=O)[C@@H]1Cc2cn(nn2)C[C@H](NC(=O)[C@@H](N)CCCCN)C(=O)N[C@@H](Cc2c[nH]c3ccccc23)C(=O)N[C@H](Cc2ccccc2)C(=O)N[C@@H](CCCNC(=N)N)C(=O)N[C@@H](Cc2cnc[nH]2)C(=O)N1)C(=O)O | < 5.52 | < 5.52 | < 5.52 | – | < 5.52 | – | 28% | 0% | 48% | 0% | – |
| CSCC[C@H](NC(=O)[C@@H]1Cc2cn(nn2)C[C@H](NC(=O)[C@@H](N)CCCCN)C(=O)N[C@@H](Cc2cnc[nH]2)C(=O)N[C@H](Cc2ccccc2)C(=O)N[C@@H](CCCNC(=N)N)C(=O)N[C@@H](C)C(=O)N1)C(=O)O | 5.52 to 5.72 | 5.52 to 6.09 | < 5.52 | – | < 5.52 | – | 16% | 17% | 19% | 18% | – |
| CSCC[C@H](NC(=O)[C@@H]1Cc2cn(nn2)C[C@H](NC(=O)[C@@H](N)CCCCN)C(=O)N[C@@H](Cc2cnc[nH]2)C(=O)N[C@H](Cc2ccccc2)C(=O)N[C@@H](CCCN)C(=O)N[C@@H](Cc2c[nH]c3ccccc23)C(=O)N1)C(=O)O | < 5.52 | < 5.52 | 6.14 | – | 6.50 | – | – | 12% | – | 9% | – |
| CSCC[C@H](NC(=O)[C@@H]1Cc2cn(nn2)[C@@H](CCCNC(=N)N)C(=O)N[C@@H](Cc2cnc[nH]2)C(=O)N[C@H](Cc2ccccc2)C(=O)N[C@@H](CCCNC(=N)N)C(=O)N[C@@H](Cc2c[nH]c3ccccc23)C(=O)N1)C(=O)O | 6.80 | 6.04 | 8.02 | 106% | 8.49 | 112% | – | – | – | – | – |
| CSCC[C@H](NC(=O)[C@@H]1Cc2cn(nn2)C[C@H](NC(=O)[C@@H](N)CCCCN)C(=O)N[C@@H](Cc2cnc[nH]2)C(=O)N[C@H](Cc2ccccc2)C(=O)N[C@@H](CCCNC(=N)N)C(=O)N[C@@H](Cc2csc3ccccc23)C(=O)N1)C(=O)O | 6.09 | < 5.52 | 7.20 | – | 8.12 | 96% | – | – | – | 59% | – |

Source: ChEMBL document CHEMBL4028868, “Click-Chemistry-Mediated Synthesis of Selective Melanocortin Receptor 4 Agonists” (J Med Chem, 2017)
